# Apaf1 inhib – human Apaf-1 inhibition. O14727. reconstituted apoptosome caspase-3 activity, DEVD-Rh110 fluorescence. inhibition, % at 20 µM. 330,000 tested, 0.71% active; active = inhibition of at least 40% at 20 µM;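 note: plate controls were DMSO wells for no effect and DEVD-CHO caspase inhibitor wells for full effect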
#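 Medium: Hepes buffer, pH 7.5 / System: biochemical Apaf-1 apoptosome reconstitution / Measured by: Rh110 fluorescence, excitation 480 nm, emission 540 nm / Times: compound with Apaf-1, dATP, procaspase-3 30 min, then 50 min reaction, room temperature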
# UCH37 inh – human UCH37 deubiquitinating enzyme inhibition. 330,000 tested, 0.33% active. purified proteasome/UCH37, Ub-AMC cleavage fluorescence. inhibition, % (test concentration not listed);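 active = mean inhibition over replicate wells above about 20%, limit read from the data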;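 note: 0% = compound-free wells with enzyme and 100% = wells lacking proteasome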
# Target sequence (Q9Y5K5 whole entry, looked up): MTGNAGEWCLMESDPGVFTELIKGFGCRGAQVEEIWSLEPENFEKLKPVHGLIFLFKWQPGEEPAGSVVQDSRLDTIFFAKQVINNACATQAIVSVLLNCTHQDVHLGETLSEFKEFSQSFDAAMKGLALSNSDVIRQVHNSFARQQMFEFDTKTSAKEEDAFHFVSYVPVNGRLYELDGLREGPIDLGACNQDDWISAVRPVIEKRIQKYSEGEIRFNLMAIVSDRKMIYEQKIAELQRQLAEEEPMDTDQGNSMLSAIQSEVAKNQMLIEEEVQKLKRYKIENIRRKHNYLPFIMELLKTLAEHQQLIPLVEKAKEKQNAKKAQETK
#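 Material: human UCH37 enzyme supplied as purified proteasome complex. Measure: % inhibition of Ub-AMC cleavage fluorescence. Medium: pH 7.4 Tris-HCl (50 mM) with ovalbumin, ATP-MgCl2, DTT. Times: 30 min preincubation with enzyme, 25 min cleavage at room temperature. Detection: AMC fluorescence intensity at 355/460 nm.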
# UBC13 inh – inhibitors of human UBC13 polyubiquitin chain formation. inhibition, % at 20 µM. P61088. AID 485273. TR-FRET. 330,000 tested, 0.47% active; in the data active = inhibition above about 45%, passing the limit was not always enough
# Target sequence (P61088 whole entry, looked up): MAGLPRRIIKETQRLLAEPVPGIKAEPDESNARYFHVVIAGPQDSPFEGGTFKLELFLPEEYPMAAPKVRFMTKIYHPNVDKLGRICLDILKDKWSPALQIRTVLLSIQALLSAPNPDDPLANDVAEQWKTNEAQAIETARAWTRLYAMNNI
# MEKK2 mut-MEK5 – signal of MEK5 binding to mutant human MEKK2 PB1 domain | bead flow cytometry, Alexa488-MEK5 binding to MEKK2 mutant | percent response, % at 10 µM | 290,000 tested, 0.35% active | AID 1530; in the data active = percent response above about 24%, passing the limit was not always enough
# MEKK3 PB1 HTS – raises or lowers MEK5 binding to the human MEKK3 PB1 domain; Q99759; bead-based flow cytometry, Alexa488-MEK5 binding to MEKK3; actives lie on both sides; 0 = blocked by unlabeled MEK5, 100 = vehicle; binding response (% of control), % at 10 µM; 290,000 tested, 1.4% active; AID 1529;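 active = binding response more than 3 SD above or below the average of its plate-row segment, actives on both sides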;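 note: Alexa488 bead fluorescence after subtracting the streptavidin-only scavenger bead signal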
# MEKK2wt PB1 HTS – raises or lowers MEK5 binding to wildtype human MEKK2 PB1 domain | bead flow cytometry, Alexa488-MEK5 binding to MEKK2 WT; actives lie on both sides | Q9Y2U5 | binding response (% of control), % at 10 µM | 290,000 tested, 1.1% active | AID 1531; in the data active = binding response below about 67% or above about 130%
# Apaf-1 inh conf – Apaf-1 inhibition, single-dose confirmed. 1,800 tested, 25% active. reconstituted apoptosome, caspase-3 DEVD-Rh110 fluorescence. inhibition, % at 20 µM. shares compounds with Apaf1 inhib. AID 504614;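 active = mean inhibition of at least 40% at 20 µM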;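 note: plate controls were DMSO wells for no effect and DEVD-CHO caspase inhibitor control wells for full effect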
# Rh110 quench – counter-screen for Apaf-1 inhibitors: fluorescence interference. shares compounds with Apaf1 inhib. Rh110 fluorescence interference, quenched caspase reaction. activation (fluorescence interference), % at 20 µM. 1,800 tested, under 10 active. AID 504615;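 active = signal rise of 40% or more at 20 µM, treated as a fluorescence artifact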
# Fluor interf inh – Apaf-1 inhibitor counter-screen fluorescence artifact; 460 tested, under 10 active; AID 588538; fluorescence interference counterscreen, Apaf-1 assay format; IC50, µM; shares compounds with Apaf1 inhib; call rule not given here
# An asterisk follows results filed as active; i = inactive; / = no result shown. Hits are enriched below; roughly 3% of the tested compounds scored in any of these assays.
SMILES,Apaf1 inhib,UCH37 inh,UBC13 inh,MEKK2 mut-MEK5,MEKK3 PB1 HTS,MEKK2wt PB1 HTS,Apaf-1 inh conf,Rh110 quench,others
N#CCCN(C(=O)COC(=O)CNC(=O)C12CC3CC(CC(C3)C1)C2)c1ccccc1,37,-1,-1,/,/,/,/,/,
Cc1cc2cc(CNC(=O)Nc3ccc(Cl)c(Cl)c3)ccc2n1C,62*,2,-10,4,96,95,8,-1,
Cc1ccc2nc(NCCC(=O)O)nc(-c3ccccc3)c2c1,-1,i,14,-42,99,96,/,/,
CC(=O)c1c(C)[nH]c(C(=O)N2CCCC(C)C2)c1C (stereo not given),-1,4,4,6,106,107,/,/,
Cc1ccc(S(=O)(=O)NCCN2CCN(S(=O)(=O)c3ccccc3Cl)CC2)cc1,8,-1,-5,/,/,/,/,/,
O=S(=O)(c1cccc2cccnc12)N1CCN(Cc2ccccc2)CC1,-6,2,2,-4,87,86,/,/,
CCn1c(SCC(=O)N/N=C/C=C/c2ccco2)nnc1-c1ccc(OC)cc1,15,/,-6,13,103,103,/,/,
Cc1ccc(NC(=O)c2nc[nH]c2C(=O)N2CCC(C)CC2)cc1,5,-3,3,3,99,97,/,/,
N#Cc1ccc(OCC(O)CS(=O)(=O)c2ccccc2)cc1 (stereo not given),-6,-1,5,2,100,103,/,/,
CCN(CC)C(=O)CN(c1cc(Cl)ccc1OC)S(C)(=O)=O,-11,1,-6,2,100,101,/,/,
Cc1cnc(NC(=O)CSc2ncc(-c3ccccc3)n2Cc2ccco2)s1,42*,4,1,0,101,104,21,11,
CCCCCOc1ccc(C(C)=NNC2=NCCN2)cc1,/,5,/,/,/,/,/,/,
CN(Cc1ccc(F)cc1)C(=O)CCc1nnc(-c2ccccc2)o1,8,2,-4,-1,99,101,/,/,
Cc1[nH]n(-c2ccccc2)c(=O)c1/C=N/NC(=O)c1ccc(O)cc1O,73*,/,-33,6,103,103,84*,9,Fluor interf inh=>100
CN1C(C(=O)NCC2CC2)CC2Cn3c(nc4cc5ccccc5cc43)C21 (stereo not given),41*,4,4,-2,100,99,10,-2,
Cc1ccccc1OCC(=O)O/N=C(\N)Cc1ccc(Cl)cc1,17,/,6,-1,102,102,/,/,
O=C1[C@H]2[C@@H](c3ccc(F)cc3)N3C(=O)N(c4cccc(Cl)c4)C(=O)[C@@]3(Cc3ccc(Cl)cc3)[C@H]2C(=O)N1C1CCCCC1,14,4,-9,-3,102,94,/,/,
O=S(=O)(c1ccc(-c2nnc(SCc3nnc(-c4ccccc4)o3)o2)cc1)N1CCCC1,-8,2,6,-3,99,95,/,/,
COc1cccc2cc(C(=O)Nc3ccccc3C(=O)N3CCOCC3)oc12,-1,-1,3,4,105,107,/,/,
O=C1NC(c2ccc(-c3ccccc3[N+](=O)[O-])o2)C(C(=O)c2ccc(F)cc2)C(O)(C(F)(F)F)N1 (stereo not given),51*,8,-23,8,103,91,13,9,
CCN(CCNC(=O)c1ccc(C#N)cc1)c1cccc(C)c1,8,2,-1,-2,102,99,/,/,
COc1cc(-c2c(C#N)c(=O)[nH]c3c2c(C)nn3-c2ccccc2)ccc1O,42*,-30,12,3,102,102,43*,1,Fluor interf inh=>100
Cc1cc2ccccc2n1CCNC(=O)C1CCCCC1,44*,1,14,8,103,106,8,7,
Cc1ccc(C)c(S(=O)(=O)N2CCCCC2CCNC(=O)C(=O)NCc2ccco2)c1 (stereo not given),11,1,1,/,/,/,/,/,
CC1=CC(=C(C#N)c2nc3ccccc3s2)C=C(C)N1c1ccc(F)cc1,45*,4,-21,6,103,96,24,0,
SMILES,Apaf1 inhib,UCH37 inh,UBC13 inh,MEKK2 mut-MEK5,MEKK3 PB1 HTS,MEKK2wt PB1 HTS,Apaf-1 inh conf,Rh110 quench,others
Nc1cccc2cnccc12,67*,3,-53,-2,97,99,15,1,
O=C(NCCCn1ccnc1)C1CCCN(S(=O)(=O)c2ccc(F)cc2)C1 (stereo not given),3,0,-5,-2,99,99,/,/,
COc1cccc(Nc2nc(-c3sc(NC(=O)CC(C)C)nc3C)cs2)c1,9,-6,-17,2,105,109,/,/,
COCCN1C=C2C(=O)C(C)(OC(=O)CCC(=O)OC)C(=O)C(Br)=C2C=C1c1ccc(OC)cc1 (stereo not given),77*,/,-88,1,97,96,84*,7,
O=C(CNc1cccc2ccccc12)N/N=C/C(Br)=C/c1ccccc1,65*,/,-51,1,108,99,2,7,
Cc1ccc(-n2nc3ccc(N)cc3n2)c(C)c1,68*,i,-1,1,104,103,32,14,
CCN(CC)CCN(C(=O)c1ccc2c(c1)CCCC2)c1nc2ccc(C)cc2s1,51*,1,8,31*,108,148*,11,7,
Cc1ccc2cc(C(c3nnnn3Cc3ccccc3)N3CCc4ccccc43)c(=O)[nH]c2c1 (stereo not given),43*,1,6,-1,106,94,18,4,
Oc1c(Br)cc(Br)cc1C=Nc1cccc2ncccc12,97*,11,-42,/,/,/,56*,6,Fluor interf inh=>100
Cc1ccc(-c2ccc(/C=N\NC(=O)C3C(=O)NCC3c3ccccc3)o2)cc1Cl (stereo not given),43*,/,-2,2,107,102,35,14,
O=C1Cc2cc(S(=O)(=O)N3CCNCC3)ccc2N1,40*,/,-4,/,/,/,10,6,
CCN1/C(=C/C(=O)c2ccco2)Sc2ccccc21,15,-3,-7,11,104,109,/,/,

# High-throughput results (PubChem BioAssay)
